The source made the active and inactive calls. The rule behind the calls is not given here.

As usually defined, the IC50 is the concentration needed to halve the response being measured. A higher IC50 goes with weaker potency in that assay. In general, pKa refers to the pH at which an ionisable group is half protonated. A high value points to a group that holds its proton tightly. A word on the inhibition in vivo: it is the share of the control response that was lost under treatment.

Series [1] concerns the target Prostaglandin G/H synthase 1 (Homo sapiens, UniProt P23219).
Series [2] can be described thus: Dissociation constant, pKa by sulfonamide/sulfonamidate equilibrium. It is filed as physicochemical. The essentials: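 pKa was determined by UV spectrophotometry, to assign each compound's ionic state at pH 7.4.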
The target in series [3] is T1, Prostaglandin G/H synthase 2 (Homo sapiens, UniProt P35354).
T1 sequence (P35354 whole entry): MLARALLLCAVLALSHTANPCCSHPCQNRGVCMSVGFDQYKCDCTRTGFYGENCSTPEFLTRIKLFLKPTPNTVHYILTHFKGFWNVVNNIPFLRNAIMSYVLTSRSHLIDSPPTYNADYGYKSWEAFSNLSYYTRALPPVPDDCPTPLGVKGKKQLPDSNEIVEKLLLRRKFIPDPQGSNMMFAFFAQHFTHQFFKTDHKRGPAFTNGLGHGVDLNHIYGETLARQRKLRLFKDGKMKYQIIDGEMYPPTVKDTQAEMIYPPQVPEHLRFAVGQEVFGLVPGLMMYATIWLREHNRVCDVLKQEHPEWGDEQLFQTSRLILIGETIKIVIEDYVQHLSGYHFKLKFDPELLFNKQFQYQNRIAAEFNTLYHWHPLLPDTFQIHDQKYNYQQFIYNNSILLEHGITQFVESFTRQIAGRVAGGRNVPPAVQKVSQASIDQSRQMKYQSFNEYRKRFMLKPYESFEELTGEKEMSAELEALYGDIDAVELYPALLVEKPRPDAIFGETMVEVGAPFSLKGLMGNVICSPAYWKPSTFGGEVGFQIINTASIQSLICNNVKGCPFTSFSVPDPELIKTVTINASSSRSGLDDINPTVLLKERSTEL
In kind it is tissue-based, Blood.

The nature of series [4]: Dissociation constant, pKa by pyridinium/pyridine equilibrium. It is filed as physicochemical. The method in brief:
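Ionisation constant measured by UV spectrophotometry.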

For another series, the species on record is Homo sapiens. Kind of series: Selectivity ratio of IC50 for human COX1 to IC50 for human COX2. The essentials:
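Human whole blood, each compound tested in triplicate at 0.01–100 µmol/L final, vehicle DMSO. COX-1: blood preincubated 15 min at 37 °C, stimulated with calcium ionophore A-23,187 for 15 min, serum TXB2 by EIA. COX-2: heparinized blood preincubated 15 min, then LPS (100 µg/mL final, E. coli B4) for 24 h at 37 °C, plasma PGE2 by EIA. Ratio taken as IC50 COX-1/IC50 COX-2.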

The subject of series [5] is Rattus norvegicus. Kind of series: Antiinflammatory activity against carrageenan-induced oedema in Wistar rat paw at 10 mg/kg, ip after 3 hrs relative to control. It is filed as functional. As to conditions: route intraperitoneal. The essentials: (§1)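 Wistar rats (250 g) got the drug ip from a 10 mg/mL DMSO solution. 1 h later, 0.1 mL of 1% λ-carrageenan was injected into the plantar region of the right paw. After 3 h the rats were euthanized with nembutal (100 mg/kg), and paws were cut at the ankle and weighed. Swelling inhibition is given as % vs the control group (6 rats/group, mean ± SEM).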
Background: In the carrageenan paw model, swelling and tenderness develop within hours.

The subject of series [6] is Rattus norvegicus. Kind of series: Antiinflammatory activity against carrageenan-induced oedema in Wistar rat paw at 3 mg/kg, ip after 3 hrs relative to control. In kind it is functional. As to conditions: route intraperitoneal. The essentials:
as §1

Series [7] has as its system Rattus norvegicus. Kind of series: Antiinflammatory activity against carrageenan-induced oedema in Wistar rat paw at 30 mg/kg, ip after 3 hrs relative to control. The settings on record: route intraperitoneal. It is filed as functional. The method in brief: as §1
In series [8] the test system is Rattus norvegicus. Kind of series: Lethality in Wistar rat at 30 mg/kg, ip in carrageenan-induced paw oedema model. It is filed as functional, organism-based. Details: dose 30 mg/kg. The method in brief: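 Wistar rats (250 g) were dosed ip from a 10 mg/mL DMSO solution, 1 h before 0.1 mL of 1% λ-carrageenan in the right hind paw. Deaths were noted over the following 3 h paw-oedema period in groups of six rats.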

Sequence of Prostaglandin G/H synthase 1 (P23219 whole entry): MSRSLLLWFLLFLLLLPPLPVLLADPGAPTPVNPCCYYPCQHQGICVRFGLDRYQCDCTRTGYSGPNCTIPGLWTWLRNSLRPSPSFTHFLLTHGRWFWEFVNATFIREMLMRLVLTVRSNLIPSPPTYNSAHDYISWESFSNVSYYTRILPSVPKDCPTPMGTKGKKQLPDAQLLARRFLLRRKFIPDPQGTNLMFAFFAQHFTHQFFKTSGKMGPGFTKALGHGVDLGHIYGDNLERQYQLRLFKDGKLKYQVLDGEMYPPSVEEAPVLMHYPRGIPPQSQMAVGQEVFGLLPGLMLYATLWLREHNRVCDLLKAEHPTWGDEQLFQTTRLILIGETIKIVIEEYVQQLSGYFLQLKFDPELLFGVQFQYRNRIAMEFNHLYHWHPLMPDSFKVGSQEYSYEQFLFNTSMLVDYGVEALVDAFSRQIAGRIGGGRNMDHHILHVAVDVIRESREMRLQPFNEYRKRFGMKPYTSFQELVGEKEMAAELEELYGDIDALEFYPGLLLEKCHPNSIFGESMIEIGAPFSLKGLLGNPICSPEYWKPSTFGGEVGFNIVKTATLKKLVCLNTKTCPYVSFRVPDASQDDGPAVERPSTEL

For `O=S(=O)(Nc1ccncc1[S+]([O-])c1ccccc1)C(F)(F)F` (stereo not drawn), the results for the IC50 in series [1] and in series [3] were 25.6 µM and greater than 100 µM, respectively. The results for the pKa in [2] and in [4] were less than 1 and 5.69, respectively.
Consider `COc1ccc(Oc2cnccc2NS(=O)(=O)C(F)(F)F)cc1`, for which the IC50 in series [1] came to 0.26 µM; in series [3], 0.44 µM. Besides, in the series listed under Homo sapiens, the Ratio IC50 came to 0.59.
Regarding `O=S(=O)(Nc1ccncc1Sc1ccccc1)C(F)(F)F`, the IC50 turned out to be 0.41 µM in series [1] and 0.53 µM in series [3]. Moreover, the pKa in series [2] is less than 1; in [4], 6.54. Besides, in the series filed under Homo sapiens, the Ratio IC50 is 0.78.
As to `O=S(=O)(Nc1ccncc1Oc1ccccc1)C(F)(F)F`, the inhibition in vivo at 10 mg/kg with Rattus norvegicus [5] worked out at 26%. The pKa in [2] is less than 1; in series [4], 6.81. This compound had an inhibition in vivo at 3 mg/kg in the series on Rattus norvegicus [6] of 10.9%. In the series on Rattus norvegicus [7], this compound registered an inhibition in vivo at 30 mg/kg of 46.4%.
In the series with Rattus norvegicus [5], `CS(=O)(=O)Nc1ccncc1Oc1cc(Cl)cc(Cl)c1` had an inhibition in vivo at 10 mg/kg of 18%. For the same compound, the IC50 in series [1] and in series [3] was greater than 100 µM throughout. Also, the inhibition in vivo at 3 mg/kg in the series with Rattus norvegicus [6] is 18%. The compound further returned an inhibition in vivo at 30 mg/kg in the series on Rattus norvegicus [7] of 21.3%.
Turning to `O=S(=O)(Nc1ccncc1Nc1ccccc1)C(F)(F)F`, in the series with Rattus norvegicus [5], the inhibition in vivo at 10 mg/kg is 34.5%. Also, the IC50 in series [1] came to 0.18 µM; in series [3], 0.09 µM. Moreover, in the series with Rattus norvegicus [6], at 3 mg/kg the inhibition in vivo was 22.7%. This compound also showed an inhibition in vivo at 30 mg/kg in the series with Rattus norvegicus [7] of 44%. The Ratio IC50 in the series filed under Homo sapiens is 2.03.
In the case of `CCS(=O)(=O)Nc1ccncc1Oc1ccc(Cl)cc1`, the IC50 in series [1] was 2.44 µM; in [3], 3.28 µM. In addition, the pKa was less than 4 in series [2] and 7.98 in [4]. Besides, the Ratio IC50 in the series filed under Homo sapiens stood at 0.75.
Taken in the same sequence, the figures for `CS(=O)(=O)Nc1ccncc1Oc1ccc(Br)cc1` were 1.41 µM, 7.6 µM, less than 4, 7.86 and 0.18.
Turning to `CS(=O)(=O)Nc1ccncc1Sc1ccccc1`, in the series with Rattus norvegicus [5], testing at 10 mg/kg gave an inhibition in vivo of 40.7%. Moreover, the IC50 in series [1] was found to be 3.62 µM; in [3] it was 1.19 µM. The result with Rattus norvegicus [8] was Active. This compound also displayed an inhibition in vivo at 3 mg/kg with Rattus norvegicus [6] of 7.44%. The Ratio IC50 in the series filed under Homo sapiens is 3.05.
As for `O=S(=O)(Nc1ccncc1Oc1ccccc1Cl)C(F)(F)F`, the IC50 stood at 0.27 µM in [1] and 0.15 µM in [3]. Moreover, the Ratio IC50 in the series listed under Homo sapiens was 1.74.
As to `CS(=O)(=O)Nc1ccncc1S(=O)(=O)c1ccccc1`, the IC50 in [1] and in [3] was greater than 100 µM each time.
As to `CS(=O)(=O)Nc1ccncc1Oc1ccccc1`, the IC50 is 0.41 µM in [1] and greater than 100 µM in series [3]. Further, the pKa in [2] is 2.98; in [4], 8.13. In addition, the result in the series on Rattus norvegicus [8] was Active.
As to `CCS(=O)(=O)Nc1ccncc1Oc1ccccc1`, the IC50 turned out to be 5.34 µM in series [1] and 14.1 µM in series [3]. Moreover, in the series listed under Homo sapiens, the Ratio IC50 came to 0.38.
As for `CS(=O)(=O)Nc1ccncc1Oc1ccc(Cl)cc1Cl`, 10 mg/kg produced 15.8% inhibition in vivo in the series on Rattus norvegicus [5]. The IC50 in [1] was found to be 0.62 µM; in [3] it was 0.12 µM. Further, the pKa in [2] was less than 4; in series [4] it was 7.81. In the series with Rattus norvegicus [6], this compound gave an inhibition in vivo at 3 mg/kg of 20.9%. Moreover, 30 mg/kg produced 32.7% inhibition in vivo with Rattus norvegicus [7]. The Ratio IC50 in the series listed under Homo sapiens came out at 5.15.
Consider `CN(c1ccccc1)c1cnccc1NS(=O)(=O)C(F)(F)F`, for which the IC50 in [1] was 4.63 µM; in series [3], 47.6 µM. Moreover, in the series listed under Homo sapiens, the Ratio IC50 came to 0.097.
`CS(=O)(=O)Nc1ccncc1Oc1ccccc1Cl` gave an inhibition in vivo at 10 mg/kg with Rattus norvegicus [5] of 37.5%. In addition, the IC50 in series [1] was found to be 1.03 µM; in [3], 0.13 µM. The compound also came in with an inhibition in vivo at 3 mg/kg in the series on Rattus norvegicus [6] of 9.47%. Moreover, in the series with Rattus norvegicus [7], the inhibition in vivo at 30 mg/kg came out at 62.8%. Further, the Ratio IC50 in the series listed under Homo sapiens came out at 7.92.
In the series with Rattus norvegicus [5], `O=S(=O)(Nc1ccncc1Oc1ccc(Br)cc1)C(F)(F)F` showed an inhibition in vivo at 10 mg/kg of 8.33%. Further, the IC50 in [1] stood at 0.24 µM; in [3], 13.8 µM. In the series on Rattus norvegicus [6], this compound showed an inhibition in vivo at 3 mg/kg of 5%. Moreover, the inhibition in vivo at 30 mg/kg in the series on Rattus norvegicus [7] is 36.7%. For the same compound, the Ratio IC50 in the series filed under Homo sapiens came out at 0.02.
`CS(=O)(=O)Nc1ccncc1Oc1cccc(Cl)c1`: in the series with Rattus norvegicus [5], the inhibition in vivo at 10 mg/kg stood at 21%. Further, the values for the IC50 in [1] and in [3] were 10.9 µM and 1.99 µM, respectively. Moreover, the pKa is less than 4 in series [2] and 7.74 in [4]. In addition, the result in the series with Rattus norvegicus [8] was Active. The compound further gave an inhibition in vivo at 3 mg/kg with Rattus norvegicus [6] of 10.9%. In addition, in the series listed under Homo sapiens, the Ratio IC50 came to 5.45.
In the series with Rattus norvegicus [5], `CS(=O)(=O)Nc1ccncc1Oc1ccc(Cl)cc1` showed an inhibition in vivo at 10 mg/kg of 35.1%. The IC50 in [1] turned out to be 1.45 µM; in [3] it was 1.87 µM. The values for the pKa in series [2] and in [4] were less than 4 and 7.97, respectively. The outcome in the series on Rattus norvegicus [8] was Active. In addition, the inhibition in vivo at 3 mg/kg with Rattus norvegicus [6] is 28.7%. Moreover, the Ratio IC50 in the series filed under Homo sapiens amounted to 0.77.
Regarding `O=S(=O)(Nc1ccncc1Oc1ccc(Cl)cc1)C(F)(F)F`, the IC50 in series [1] is 0.36 µM; in series [3], 1.53 µM. Further, the pKa in [2] was less than 1; in series [4] it was 6.71. For the same compound, the Ratio IC50 in the series filed under Homo sapiens was 0.24.
As to `CCCS(=O)(=O)Nc1ccncc1Oc1ccc(Cl)cc1`, the IC50 in [1] was found to be 2.3 µM; in [3], 9.69 µM. For the same compound, the Ratio IC50 in the series listed under Homo sapiens was 0.24.
Turning to `O=S(=O)(c1ccccc1)c1cnccc1NS(=O)(=O)C(F)(F)F`, the IC50 in [1] and in [3] was greater than 100 µM each time. The results for the pKa in [2] and in series [4] were less than 1 and 5.3, respectively.
For `COc1ccc(Oc2cnccc2NS(C)(=O)=O)cc1`, the IC50 is 1.81 µM in series [1] and 2.36 µM in series [3]. For the same compound, the Ratio IC50 in the series listed under Homo sapiens is 0.76.
On to `CS(=O)(=O)Nc1ccc([N+](=O)[O-])cc1Oc1ccccc1` [NIMESULIDE], for which, in the series with Rattus norvegicus [5], the inhibition in vivo at 10 mg/kg is 40.2%. The compound also had an inhibition in vivo at 3 mg/kg in the series on Rattus norvegicus [6] of 23.7%. Further, the inhibition in vivo at 30 mg/kg in the series with Rattus norvegicus [7] amounted to 44.3%.
In the case of `O=S(=O)(Nc1ccncc1Oc1cc(Cl)cc(Cl)c1)C(F)(F)F`, the IC50 in [1] and in series [3] was greater than 100 µM in each case.
With `CCCS(=O)(=O)Nc1ccncc1Oc1ccccc1`, the IC50 in [1] was 18.4 µM; in [3], greater than 100 µM.
With `O=S(=O)(Nc1ccncc1Oc1ccc(Cl)cc1Cl)C(F)(F)F`, the IC50 in series [1] turned out to be 1.37 µM; in series [3], 2.55 µM. The Ratio IC50 in the series listed under Homo sapiens was 0.54.
`O=S(=O)(Nc1ccncc1Oc1cccc(Cl)c1)C(F)(F)F`: the values for the IC50 in series [1] and in series [3] were 2.27 µM and greater than 100 µM, respectively.

(Values after ChEMBL document CHEMBL1149303 (J Med Chem, 2004).)
